ABCG2 inh: ABCG2 efflux pump inhibitors, primary screen, multiplex with ABCB1, IgMXP3 cells, flow cytometry | Broad substrate specificity ATP-binding cassette transporter ABCG2 (Homo sapiens), Q9UNQ0 | AID 1325, 2008 | 0.1% of 190,000 active | inhibition, % at 6.6 µM | JC-1 efflux;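 active = inhibition above 80%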;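 note: 0% = DMSO and 100% = nicardipine control wells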
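Test system: IgMXP3 (ABCG2) plus far-red-tagged CCRF-Adr (ABCB1) cells. Reagent: JC-1 dye as substrate. Timing: 10 min exposure at 25 °C with rotation, no wash. Measured by: flow cytometric JC-1 green MFI at 530 nm. Read-out: percent efflux inhibition, scaled nicardipine 100% to DMSO 0%. Control set: nicardipine and DMSO wells.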
Insulin prom up: insulin promoter activators in MIN6 cells, imaging, high-content screening, mouse beta cells | MIN6 insulin promoter-GFP reporter; hits give high values | 0.3% of 190,000 active | AID 1625, 2009 | z-score at 5 µM;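 active = z-score above 3 at 5 µM with at least 500 cells counted in the well; inconclusive = wells under 500 cells, flagged as cytotoxic or low count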
Autophagy mod: autophagy modulators in MEF cells, primary screen, imaging, high-content, MEF GFP-LC3 | MEF GFP-LC3 puncta imaging; test concentration mostly 10 µM | calls only at 10 µM (by protocol) | 0.98% of 190,000 active;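 active = percentage of spot-positive cells more than 3 SD above its plate mean, without a fluorescence outlier flag or 80% toxicity; inconclusive = no clear call, values can overlap the other calls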;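 note: spot-positive cell cutoff set from DMSO-treated cells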
ROMK mod: ROMK potassium channel modulators, primary screen, cell-based, thallium flux, MLSMR library. ATP-sensitive inward rectifier potassium channel 1 (Homo sapiens), P48048. Tet-inducible ROMK, thallium flux fluorescence; actives lie on both sides. B-score at 10 µM. 2% of 130,000 active;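 active = signal ratio slope over the read window, or its plate-corrected B-score, at least 3 SD from the plate mean, either direction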;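 note: B-score of the F/F0 ratio slope over 7 to 12 s after thallium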
ABCB1 block: ABCB1 efflux pump inhibitors, primary screen, cell-based, multiplex, flow cytometry, ABCG2 counter-screen | 0.067% of 190,000 active | CCRF-Adr cells, JC-1 efflux | ATP-dependent translocase ABCB1 (Homo sapiens), P08183 | inhibition, % at 6.6 µM | AID 1326, 2008; in the data active = inhibition above about 40%;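 note: 0% = vehicle and 100% = reference inhibitor; higher value means more JC-1 retained so stronger ABCB1 efflux block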
SDO1 yeast rescue: growth rescue of sdo1-depleted yeast, primary screen, S. cerevisiae, bone marrow failure model; S. cerevisiae sdo1-depleted JHY4D growth rescue, OD600 30 h; hits give high values; pdr5 snq2 efflux-pump mutant strain; z-score at 10 µM; 0.21% of 140,000 active; AID 817, 2007;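 active = z-score above 3 at both the 24 hr and the 30 hr optical density reads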;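 note: z-score against mean and SD of all compound wells on the same plate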
ABCB1 single pt: ABCB1 efflux pump inhibitors, confirmation, cell-based, single point, ABCG2 counter-screen; shares compounds with ABCG2 inh; CCRF-Adr cells, JC-1 efflux, flow cytometry; 7% of 270 active; inhibition, % at 6.6 µM; AID 1451, 2008;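 active = inhibition of pump activity above 50%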;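 note: 0% = DMSO and 100% = nicardipine full pump inhibition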
ABCG2 confirm: ABCG2 efflux pump inhibitors, confirmation, single point, IgMXP3 cells, ABCB1 counter-screen paired; AID 1453, 2008; JC-1 efflux, flow cytometry; 6% of 270 active; shares compounds with ABCG2 inh; inhibition, % at 6.6 µM;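 active = inhibition above 50%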;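 note: 0% = DMSO wells and 100% = nicardipine pump inhibitor wells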
IgMXP3 fluor: compound autofluorescence in ABCG2-expressing IgMXP3 cells, confirmation, artefact control for ABC transporter inhibitor project, cell-based, 488/530 nm, flow cytometry | fluorescence at 6.6 µM | shares compounds with ABCG2 inh | 30% of 270 active | compound autofluorescence 488/530 nm; hits give high values;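 active = fluorescence in ABCG2-expressing cells above the plate's control-well mean plus 3 SD, cut at about 15 in these data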;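 note: median cell fluorescence with compound minus that of DMSO-treated control cells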
CCRF autofluor: compound autofluorescence in ABCB1-expressing CCRF-Adr cells, confirmation, artefact control for ABC transporter inhibitor project, cell-based, 488/530 nm, flow cytometry; shares compounds with ABCG2 inh; compound autofluorescence 488/530 nm; hits give high values; fluorescence at 6.6 µM; 30% of 270 active; AID 1483, 2009;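 active = fluorescence beyond the plate control mean plus 3 SD, with a fluorescence-to-maximum score over 2, cut at about 25 in these data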
Starred values were filed as active, the others as inactive; i = inactive; u = inconclusive; x = no result shown; + = active, no number. In the library only some 2.3% were active in any assay of this set; here they are far more common.

SMILES	ABCG2 inh	Insulin prom up	Autophagy mod	ROMK mod	ABCB1 block	SDO1 yeast rescue	ABCB1 single pt	ABCG2 confirm	IgMXP3 fluor	CCRF autofluor
Cc1cc(N2CCCCC2)ccc1[N+](=O)[O-]	83.7*	0.45	i	-1.4	1.7	-0.15	1.1	7.7	0.76	2.41
Cc1ccc(C(=O)NCC(=O)Nc2cccc(C(F)(F)F)c2)cc1	18.1	0.25	i	x	0.1	-0.52	x	x	x	x
O=C(C=C=Nc1ccccc1)C(=O)N=C=Cc1ccccc1	x	-1.75	x	x	x	x	x	x	x	x
COc1ccc(NC(=O)CN2CCN(C3c4ccccc4-c4ccccc43)CC2)c(OC)c1	75.9	-1.52	i	-0.00919	21.6	-1.77	35.3	24.9	-0.44	-0.39
CCOC(=O)C1=C(c2ccccc2)NC(=O)NC1c1ccc(OC)c(OC)c1 (stereo not drawn)	2.9	0.53	i	0.101	0.5	x	x	x	x	x
COc1ccc(OC)c(C(=O)COC(=O)c2cc(C)oc2C)c1	80.0	x	i	x	1.1	-1.33	0.0	35.2	-1.79	-2.19
O=C(NCc1ccccn1)Nc1ccc(Cl)c(Cl)c1	69.7	x	i	-0.285	0.9	-0.06	0.4	23.5	-1.34	-2.09
CCOc1nc(-c2ccccc2)ccc1-c1noc(COC)n1	76.1	-1.14	i	-0.297	1.2	0.13	-1.4	27.2	3.96	3.76
O=C(CNC(=O)c1ccccc1)Nc1cccc(C(F)(F)F)c1	+	-0.27	i	x	x	0.66	1.6	12.7	73.3*	33.5*
CCCCSc1nnc(-c2ccc(C)cc2)c2ccccc12	92.5*	-0.43	i	0.44	3.0	-0.15	25.4	39.9	-2.19	-4.39
c1cnc2ccc(C(c3nnnn3C3CCCCC3)N3CCCCC3)cc2c1 (stereo not drawn)	-0.7	-0.06	i	-1.39	1.0	-1.5	x	x	x	x
COc1ccc2oc3cc(C)[n+]([O-])c(-c4ccc(C)cc4)c3c2c1	-1.3	-0.05	i	-0.76	0.5	-1.08	x	x	x	x
O=[N+]([O-])c1ccccc1-c1nc(-c2ccc(Br)o2)no1	90.3*	-0.38	i	0.039	1.7	-0.61	1.6	28.2	-0.34	0.61
Nc1c(C(=O)C2CC2)sc2nc(-c3cccs3)cc(C(F)(F)F)c12	35.3	x	u	x	42.3*	0.04	-87.5	-7.2	92.2*	271*
O=C(Nc1ccccc1)Nc1nc(-c2ccc(F)cc2)cs1	81.1*	0.74	i	0.448	1.3	0.15	-0.7	18.9	1.11	22.1
COCCNC(=O)/C(C#N)=C/c1cccs1	x	-0.02	x	x	x	x	x	x	x	x
COCCN(C(=S)Nc1ccc(C)cc1C)C(C)c1ccco1 (stereo not drawn)	16.8	-0.05	i	x	0.5	x	x	x	x	x
O=C(Nc1ccc(Cl)cc1C(F)(F)F)c1ccccc1	36.2	0.59	i	x	43.5*	-0.65	0.8	9.4	0.26	-3.44
CC(Oc1cccc(F)c1)c1ccnc2nc(/N=C/N(C)C)nn12 (stereo not drawn)	0.3	-0.39	i	0.4	0.2	x	x	x	x	x
O=c1/c(=C\c2cccnc2)sc2nc3ccccc3n12	80.9*	-0.19	i	x	1.6	0.4	1.3	19.3	-1.34	-3.04
CSc1nc(-c2ccccc2)nc(SC)c1C(C)=O	8.3	-0.24	i	x	1.3	-0.15	x	x	x	x
O=C1N/C(=N\c2ccccn2)SC1Cc1ccccc1Cl (stereo not drawn)	x	-0.11	x	x	x	x	x	x	x	x
Cc1ccc(CN2CCN(Cc3cnc(N4CCOCC4)s3)CC2CCO)cc1 (stereo not drawn)	1.0	-0.07	i	0.0953	0.5	x	x	x	x	x
CN(CCCOc1ccccc1Br)Cc1ccccc1	0.0	-1.35	i	-1.29	56.1*	x	-5.5	-8.7	112*	25.5*
Cc1cc2cc(CCNC(=O)c3cccs3)c(=O)[nH]c2cc1C	9.0	0.1	i	-1.76	1.1	-0.07	x	x	x	x
SMILES	ABCG2 inh	Insulin prom up	Autophagy mod	ROMK mod	ABCB1 block	SDO1 yeast rescue	ABCB1 single pt	ABCG2 confirm	IgMXP3 fluor	CCRF autofluor
CCN(CC)c1ccc(/C=C(\C#N)C(=O)c2ccc(Br)cc2)cc1	+	x	i	x	181.2*	-0.11	-11.5	-221.7	743*	814*
Cc1ccc(C(=O)Nc2nc(C)c(C(=O)Nc3ccc4c(c3)CCC4)s2)cc1	-0.7	1.59	i	1.64	-7.7	-1.5	x	x	x	x
CCn1c2ccccc2c2cc(CN3CCN(S(C)(=O)=O)CC3)ccc21	2.2	-0.16	i	x	0.9	-0.15	x	x	x	x
COc1cc(C(=O)NC(CCSC)C(=O)OCc2cc([N+](=O)[O-])cc3c2OCOC3)cc(OC)c1OC (stereo not drawn)	24.7	0.54	i	x	58.4*	x	20.5	12.9	1.91	0.01
COc1ccc(N2CCN(C(=O)c3ccc(NS(=O)(=O)c4ccccc4)cc3)CC2)cc1	83.4*	0.75	i	x	1.2	-0.65	4.5	3.7	62.6*	24.4
NC(=S)N=Nc1c(O)[nH]c2ccc(F)cc12	80.5	x	i	x	-0.1	0.46	0.3	21.4	-1.89	-3.84
O=C(NC(=S)NCc1cccnc1)c1cc2ccccc2o1	3.9	-0.31	i	-0.715	1.1	x	x	x	x	x
CC(C)C(NS(=O)(=O)c1ccccc1)C(=O)OCc1cc([N+](=O)[O-])cc2c1OCOC2 (stereo not drawn)	89.4*	-0.61	i	x	2.5	-0.06	1.3	10.3	1.66	-0.99
S=C(Sc1ccc(Cl)cc1)Sc1ccc(Cl)cc1	x	u	x	0.564	x	x	x	x	x	x
CN(C)c1ccc(/C=c2\sc3nc(-c4ccccc4)nn3c2=O)cc1	63.0	0.16	i	0.733	45.9*	0.35	14.9	14.9	79.6*	61.2*
COc1cc(NC(=O)c2ccco2)c(C(=O)OCC(=O)c2c[nH]c3ccccc23)cc1OC	1.4	-0.45	i	-0.499	2.0	-1.26	x	x	x	x
Cc1c(/C(O)=C2/C(=O)C(=O)N(CCN3CCOCC3)C2c2ccccn2)cnn1-c1ccccc1 (stereo not drawn)	14.5	0.01	i	0.114	0.6	x	x	x	x	x
O=C(O)Cc1cn(Cc2ccc(F)cc2)c2ccccc12	0.2	-0.37	i	0.0239	-0.1	x	x	x	x	x
CCc1nc2ccccc2n1CCc1ccccc1	1.9	x	i	-0.373	-0.2	x	x	x	x	x
